# According to ChEMBL document CHEMBL4837188, “Identification of Novel Tricyclic Benzo[1,3]oxazinyloxazolidinones as Potent Antibacterial Agents with Excellent Pharmacokinetic Profiles against Drug-Resistant Pathogens” (J Med Chem, 2021):
# What was measured:
# Format in all cases: functional
# [1] = test system: Mycobacterium tuberculosis; assay: Antitubercular activity against linezolid resistant Mycobacterium tuberculosis assessed as inhibition of bacterial growth incubated for 7 days by MABA; details: 168 h, time 7 day
# [2] = test system: Mycobacterium tuberculosis; assay: Antitubercular activity against INH, SM, RFP, EMB, RBT, PAS, OLFX-resistant Mycobacterium tuberculosis 13946 assessed as bacterial growth inhibition incubated for 7 days by MABA; details: Mycobacterium tuberculosis, 13946, 168 h; time 7 day
# In short: (§1)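 Microplate alamar blue assay. H37Rv or clinical isolates were grown to late log phase in 7H9 broth with glycerol, Tween 80 and ADC, then 2 × 10⁵ CFU added to two-fold dilutions. Final range 32–0.5 μg/mL, lowered to 2–0.016 μg/mL for active compounds. 37 °C, 7 days, then alamar blue 16 h. Fluorescence 530/590 nm. MIC is the lowest concentration giving ≥90% reduction; INH and RFP were controls.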
# [3] = test system: Mycobacterium tuberculosis; assay: Antitubercular activity against INH, SM, RFP, EMB, PAS, Prothionamide 1321, Capreomycin-resistant Mycobacterium tuberculosis 14862 assessed as bacterial growth inhibition incubated for 7 days by MABA; details: Mycobacterium tuberculosis, 14862, 168 h; time 7 day; in short: as §1
SMILES,MIC [1] [µg/mL],MIC [2] [µg/mL],MIC [3] [µg/mL]
CC(=O)NC[C@H]1CN(c2ccc(N3CCOCC3)c(F)c2)C(=O)O1 [LINEZOLID],14.5,–,–
NNC(=O)c1ccncc1 [ISONIAZID],–,2.38,> 10
CC(=O)NC[C@@H]1OC(=O)N2Cc3cc(-c4ccc(C#N)nc4)c(F)cc3O[C@@H]12,3.63,0.48,0.82
CO[C@H]1/C=C/O[C@@]2(C)Oc3c(C)c(O)c4c(O)c(c(/C=N/N5CCN(C)CC5)c(O)c4c3C2=O)NC(=O)/C(C)=C\C=C\[C@H](C)[C@H](O)[C@@H](C)[C@@H](O)[C@@H](C)[C@H](OC(C)=O)[C@@H]1C [RIFAMPIN],–,> 10,> 10
CC(=O)NC[C@@H]1OC(=O)N2Cc3cc(-c4ccc(-c5nnn(C)n5)nc4)c(F)cc3O[C@@H]12,2.32,0.39,0.85
